Assay outcomes as filed in PubChem.
Only some compounds are listed: those with a hit (about 2.6% of all), similar ones and a draw of the others.
rRNA inh HTS: reduced GFP signal of wild-type E. coli, primary screen, bacterial rRNA inhibitor project, GFP/RFP fluorescence, OD600, single point; 350,000 compounds, 1.6% hits; GFP signal change (wild-type ribosome), % (test concentration not listed); E. coli WT GFP vs humanized-ribosome RFP mutants, 24 h; active compounds read low; DMSO median 0, no signal -100; AID 720706, 2013;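 active = significant combined selectivity score with lowered wild-type GFP, culture density cut under 30%, mutant RFP and density less affected; inactive = any of these conditions unmet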
dFosB act: activators of delta FosB homodimer, primary screen, biochemical, fluorescence polarization, TAMRA-CDK5 oligo, single point | purified delta FosB; percent of positive-control signal above neutral wells | activation, % at 25 µM | 340,000 compounds, 0.99% hits | Protein FosB (Mus musculus), P13346;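 active = mean activation above about 17%, with every replicate also reaching it, limit read from the data, passing the limit was not always enough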
Target sequence (P13346 whole entry, looked up): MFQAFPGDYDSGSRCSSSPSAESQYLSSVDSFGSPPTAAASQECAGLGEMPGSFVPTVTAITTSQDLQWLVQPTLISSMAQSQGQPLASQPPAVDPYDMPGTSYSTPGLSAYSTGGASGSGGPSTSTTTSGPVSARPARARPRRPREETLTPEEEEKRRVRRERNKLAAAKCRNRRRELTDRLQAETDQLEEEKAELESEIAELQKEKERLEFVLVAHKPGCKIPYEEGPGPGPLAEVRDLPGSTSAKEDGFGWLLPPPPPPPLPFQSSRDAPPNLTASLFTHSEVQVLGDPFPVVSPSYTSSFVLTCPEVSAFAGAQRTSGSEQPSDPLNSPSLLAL
SR-BI DiI-HDL act: activators of SR-BI mediated DiI-HDL uptake, primary screen, ldlA[mSR-BI] CHO cells, DiI fluorescence; 320,000 compounds, 0.096% hits; 3 h; 100 = double the neutral-control signal; activation, % at 12.5 µM; AID 504775, 2011;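 active = mean replicate activation of at least 60% and every replicate at or above 60%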;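 also: 0% = median plate neutral-control signal and 100% = twice that signal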
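Material: SR-BI-overexpressing, LDLR-lacking CHO cells | Dosing: Single compound concentration, delivered by pin transfer | Probe or stimulus: Labelled HDL, 10 µg/mL | Signal: Bottom-read cell fluorescence after medium removal, ex 550/em 595 nm | Schedule: 3 h, 37 °C | Evaluation: HDL uptake via cellular fluorescence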
SR-BI HDL uptake: inhibitors of SR-BI mediated HDL lipid uptake, primary screen, ldlA[mSR-BI] cells, fluorescence, single point | ldlA[mSR-BI] CHO cells, DiI-HDL uptake fluorescence, 3 h | 320,000 compounds, 0.96% hits | AID 488896, 2010 | Scavenger receptor class B member 1 (Mus musculus), Q61009 | inhibition, % at 12.5 µM;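 active = mean replicate inhibition of at least 70% and a set share of replicates each scoring 70 or more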;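 also: 0% = median of neutral control wells and 100% = median of positive control wells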
PvdQ acylase: P. aeruginosa PvdQ acylase inhibitors, primary screen, biochemical, fluorescence, plate reader and imaging, single point; PvdQ acylase [Pseudomonas aeruginosa LESB58]; 340,000 compounds, 0.063% hits; purified PvdQ acylase; inhibition, % at 10 µM; in the data active = inhibition above about 30%, passing the limit was not always enough;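 also: 0% = vehicle neutral wells and 100% = reference inhibitor wells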
Xi reactivation: activators of inactive X chromosome reactivation, primary screen, imaging, XiGFP fibroblasts, GFP high-content imaging, set 2; activation, % at 7.58 µM; AID 743238, 2013; XiGFP mouse fibroblasts, % GFP-positive cells imaging, 3 d; cells co-treated with 5-aza-dC sensitizer; scaled so ellipticine positive control = 100%; 360,000 compounds, 0.055% hits;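 active = mean normalized replicate activation at least 10% and every replicate at or above 10%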;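 also: 0% = median of on-plate neutral control wells and 100% = ellipticine 6 µM median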
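Assay system: SV40-immortalized XiGFP fibroblast cells, line 68-5-11; buffer or medium: DMEM plus 5-aza-dC sensitizer; compound: one concentration, pinned; timing: compounds 3 days, fix/stain 15 min at room temperature; benchmarks: positive control ellipticine, 6 µM final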
Active calls of the source: *; ? = inconclusive; / = no result given.

SMILES | rRNA inh HTS | dFosB act | SR-BI DiI-HDL act | SR-BI HDL uptake | PvdQ acylase | Xi reactivation
CC(=O)N1CCN(CCN2C(C)=CC(=C(C#N)C#N)C=C2C)CC1 | 4 | 0 | 0 | 0 | 5 | 0
Fc1ccc(-[n+]2nc(Nc3ccccc3)sc2-c2c3ccccc3cc3ccccc23)cc1 | -55 | 31* | -32 | 32 | -64 | 0
COc1ccccc1C(=O)Nc1cccc(NC(=O)c2ccccc2OC)n1 | 2 | -1 | -32 | 32 | -12 | 0
O=C(Nc1nnc(-c2ccc3c(c2)CCCC3)o1)c1ccccc1 | -57 | -9 | 3 | -3 | -2 | 1
COC(=O)c1cc(C(=O)N2CCN(C(=O)c3ccco3)CC2)cc([N+](=O)[O-])c1 | / | -3 | 14 | -14 | -12 | 0
Cc1ccc(NC(=O)c2ccc(Cl)c(S(=O)(=O)NCc3ccco3)c2)c(O)c1 | -9 | -8 | -90 | 90* | -8 | 1
COc1cccc(C(C(=O)NC2CCCC2)N(C(=O)c2ccco2)c2ccc(C(C)=O)cc2)c1OC (configuration not stated) | 4 | -16 | 234* | -234 | -10 | 0
O=C(/C=C/c1cccs1)Nc1ccncc1 | 9 | -9 | -20 | 20 | 36* | 0
C[C@H](CO)N1C[C@H](C)[C@@H](CN(C)C(=O)Nc2ccc(F)cc2)Oc2ccc(NC(=O)Nc3ccc(C(F)(F)F)cc3)cc2CC1=O | 6 | / | / | / | / | -1
O=C(N/N=C/c1ccc2c(c1)OCO2)c1ccc(COc2cccc3cccnc23)cc1 | 1 | ? | -76 | 76* | -10 | 0
O=c1c(Cc2c(F)cccc2Cl)c(O)ccn1C1CC1 | -31* | 5 | 6 | -6 | -4 | 0
CSc1cccc(NC(=O)CCn2c(=O)c3cccn3c3cccnc32)c1 | -1 | -2 | -77 | 77* | -6 | 0
CCS(=O)(=O)C1=NSC2=NC(=O)/C(=C\c3ccc(OS(=O)(=O)c4ccccc4)c(OC)c3)C(=N)N21 | / | -11 | 15 | -15 | -10 | /
CN1CCc2c(OCC(=O)N3CCC(Cc4ccccc4)CC3)cccc2C1=O | -25 | -7 | -12 | 12 | -8 | 0
COc1ccc(C(=O)N/N=C/c2cc(Br)ccc2O)cc1OC | -38 | ? | -120 | 120* | -20 | ?
O=C(COc1cccc(Oc2ccccc2)c1)Nc1ccc(SC(F)F)cc1 | / | 4 | 22 | -22 | -9 | /
CCOc1ccccc1NC(=S)NNS(=O)(=O)c1c(C)cc(C)cc1C | -16* | 0 | 16 | -16 | 6 | -1
CC(C)c1ccc2nc(NC(=O)C3CC3)sc2c1 | -39 | -5 | 4 | -4 | 6 | 0
O=C(C[C@@H]1C/C=C/CCCC(=O)O[C@H](c2ccccc2)CNC1=O)NCCO | -2 | -8 | 22 | -22 | -16 | 1
C/C(CC(=O)Nc1ccc(Cl)c(C(F)(F)F)c1)=N\NC(N)=S | -34 | -12 | -80 | 80* | -14 | 0
COc1ccc(C(=O)c2c(-c3ccc(OC)cc3)oc3ccc(-c4cc(OC)c(OC)c(OC)c4)cc23)cc1 | 5 | -4 | -73 | 73* | -5 | 0
Cc1ccc(C(=O)NNC(=S)NC(=O)c2ccccc2)cc1 | -32 | -5 | -4 | 4 | 11 | 0
CCCCNc1c(-c2cccc(-c3ccc(OC)cc3)c2)nc2cc(C)ccn12 | -13 | -5 | -73 | 73* | -8 | 0
COc1ccc(Cl)cc1NC(=S)NNC(=O)c1cccnc1 | 1 | 1 | 3 | -3 | 4 | 0
CC(C)(C)C1CCC2(CC1)C(Nc1cccc(C(F)(F)F)c1)=NC(=S)N2CC#N (configuration not stated) | / | -11 | 152* | -152 | -9 | /
CC(C)OCC(O)CN (configuration not stated) | / | -2 | 49 | -49 | 0 | /
